Source: ChEMBL document CHEMBL4007465, “1,4-Substituted Triazoles as Nonsteroidal Anti-Androgens for Prostate Cancer Treatment” (J Med Chem, 2017)
Calls of active or inactive are those of the source. The calls are words filed in the database; no cut-off is given here.

What was measured:
[1] = biological target: T1, Androgen receptor (Homo sapiens) (UniProt P10275); experiment: Antagonist activity at androgen receptor in human LNCAP cells assessed as reduction in PSA mRNA expression at 10 uM after 24 hrs by RT-qPCR analysis relative to control; format: cell-based
T1 sequence (whole entry): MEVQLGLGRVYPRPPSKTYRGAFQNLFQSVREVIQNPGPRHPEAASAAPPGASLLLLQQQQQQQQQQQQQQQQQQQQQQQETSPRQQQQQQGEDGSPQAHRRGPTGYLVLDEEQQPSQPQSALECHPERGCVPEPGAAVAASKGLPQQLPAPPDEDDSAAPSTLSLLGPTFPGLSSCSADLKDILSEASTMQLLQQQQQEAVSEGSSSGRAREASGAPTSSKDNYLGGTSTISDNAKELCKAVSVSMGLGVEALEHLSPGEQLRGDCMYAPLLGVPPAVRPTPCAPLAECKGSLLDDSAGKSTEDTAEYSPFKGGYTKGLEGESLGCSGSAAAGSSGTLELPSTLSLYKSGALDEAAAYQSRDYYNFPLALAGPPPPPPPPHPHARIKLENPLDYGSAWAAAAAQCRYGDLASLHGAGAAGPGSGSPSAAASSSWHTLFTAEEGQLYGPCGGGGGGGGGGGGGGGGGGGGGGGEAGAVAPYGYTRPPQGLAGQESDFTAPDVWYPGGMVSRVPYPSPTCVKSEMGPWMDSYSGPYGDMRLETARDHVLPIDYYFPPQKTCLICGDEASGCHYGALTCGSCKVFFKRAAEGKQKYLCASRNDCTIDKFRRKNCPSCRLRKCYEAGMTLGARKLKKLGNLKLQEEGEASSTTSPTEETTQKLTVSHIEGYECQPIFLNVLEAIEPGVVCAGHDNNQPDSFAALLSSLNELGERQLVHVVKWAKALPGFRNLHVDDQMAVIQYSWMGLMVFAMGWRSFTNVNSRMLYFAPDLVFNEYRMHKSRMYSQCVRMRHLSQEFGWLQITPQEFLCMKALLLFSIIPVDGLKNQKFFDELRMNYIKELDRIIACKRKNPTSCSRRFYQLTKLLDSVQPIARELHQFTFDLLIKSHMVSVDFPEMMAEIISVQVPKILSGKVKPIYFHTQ
Procedure, shortened: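 LNCaP cells treated 24 h after seeding with 10 μM compound for 24 h at 37 °C. RNA extracted, cDNA made from equal RNA amounts, then SYBR Green RT-qPCR for PSA. Normalised to 18S rRNA, relative levels by comparative Ct method versus untreated cells. Run in triplicate.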

[2] = Antagonist activity at androgen receptor V7 mutant in human CW22Rv1 cells assessed as cell growth inhibition after 72 hrs by SRB assay; format: cell-based
[3] = Antitumor activity against human CW22Rv1 cells xenografted in nude CD1 mouse assessed as tumor volume inhibition at 50 mg/kg administered through oral gavage dosed qd for 5 days a week measured on day 7; format: functional
Procedure, shortened: (§1)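 Male CD-1 nude (nu/nu) mice, 8 weeks old, given 5 × 10^6 CW22Rv1 cells in saline s.c. in the right flank on day 0. Randomized, 5 per group. From day 1, before tumors were palpable, 50 mg/kg by oral gavage at 10 mL/kg in DMSO/Cremophor/PBS (10/5/85), qdx5/wx3w. Vehicle controls. Tumor volume by caliper as a × b²/2. TVI is the maximum value. Body weight loss monitored.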

Mus musculus [4] = experiment: Toxicity in nude CD1 mouse xenografted with human CW22Rv1 cells assessed as mortality at 50 mg/kg administered through oral gavage dosed qd for 5 days a week for 3 weeks; format: organism-based; settings: in vivo
Procedure, shortened: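 Eight-week-old male CD-1 nude mice, 5 per group, given CW22Rv1 cells (5 × 10^6 in saline) sc in right flank on day 0. From day 1, oral gavage at 50 mg/kg (10 mL/kg) in DMSO/Cremophor/PBS (10/5/85), daily 5 days/week for 3 weeks. Vehicle controls. Toxicity scored as deaths per group, with body weight loss.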

Mus musculus [5] = experiment: Toxicity in nude CD1 mouse xenografted with human CW22Rv1 cells assessed as body weight loss at 50 mg/kg administered through oral gavage dosed qd for 5 days a week for 3 weeks; format: organism-based; settings: in vivo; procedure, shortened: as §1
[6] = biological target: T1, Androgen receptor (Homo sapiens)
[7] = test system: Homo sapiens [UNDEFINED MUTATION]; experiment: Antagonist activity at androgen receptor V7 mutant in human CW22Rv1 cells assessed as cell growth inhibition after 144 hrs by SRB assay; format: cell-based
Procedure, shortened: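 SRB assay on CW22Rv1 cells grown in RPMI 1640 with 10% FBS and 1% glutamine. Cells plated at 1700/well and exposed 24 h after seeding for 144 h to 0.02–20 μM. OD read at 490 nm. GI50 is the concentration giving 50% growth inhibition by the Monks formula relative to time-zero and untreated OD. Octuplicate wells, three independent experiments, mean ± SD.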

Homo sapiens [8] = species on record: Homo sapiens; experiment: Potency index, ratio of enzalutamide IC50 to compound IC50 for antagonist activity at AR V7 mutant in human CW22Rv1 cells assessed as cell growth inhibition; format: cell-based
Procedure, shortened: (§2)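 CW22Rv1 growth-inhibition assay: cells exposed 24 h after seeding to 0.5–100 μM for 72 h, then counted with a Coulter counter. IC50 is the concentration causing 50% growth inhibition, taken from dose–response curves. Run in triplicate, three independent experiments, mean ± SD. Ratios divide the reference IC50 by the compound IC50.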

Homo sapiens [9] = species on record: Homo sapiens; experiment: Potency index, ratio of (R)-bicalutamide IC50 to compound IC50 for antagonist activity at AR V7 mutant in human CW22Rv1 cells assessed as cell growth inhibition; format: cell-based; procedure, shortened: as §2
[10] = biological target: T1, Androgen receptor (Homo sapiens); experiment: Antagonist activity at androgen receptor in human LNCAP cells assessed as cell death after 144 hrs by SRB assay; format: cell-based
Procedure, shortened: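 LNCaP cells in RPMI with 10% FBS and 1% glutamine, 5000 cells/well, exposed 24 h after seeding for 144 h to 0.02–20 μM. Read by SRB, OD 490 nm. LC50 is the concentration killing 50% of cells, i.e. treated OD below time-zero OD, per the Monks formula. Octuplicate wells, three independent experiments, mean ± SD.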

[11] = test system: Homo sapiens [UNDEFINED MUTATION]; experiment: Antagonist activity at androgen receptor V7 mutant in human CW22Rv1 cells assessed as cell death after 144 hrs by SRB assay; format: cell-based
Procedure, shortened: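 CW22Rv1 (RPMI 1640, 10% FBS, 1% glutamine) plated at 1700 cells/well; 24 h after seeding, drug exposure 0.02–20 μM for 144 h. Sulforhodamine B read at 490 nm. LC50 = concentration killing 50% of cells, i.e. OD treated below OD at time of drug addition (Monks formula). Octuplicate wells, three independent experiments, mean ± SD.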

SMILES	inhibition [1]	also measured
N#Cc1ccc(-n2cc(COc3ccc([N+](=O)[O-])cc3)nn2)cc1C(F)(F)F	> 65%	
CNC(=O)c1ccc(N2C(=S)N(c3ccc(C#N)c(C(F)(F)F)c3)C(=O)C2(C)C)cc1F [ENZALUTAMIDE]		IC50 [2]: 35.8 µM; %max [3]: 43%; Activity (Mus musculus [4]): Non-Toxic; Activity (Mus musculus [5]): 0%
N#Cc1ccc(NC(=O)Cn2cc(COc3ccc(F)cc3)nn2)cc1C(F)(F)F	inactive	
N#Cc1ccccc1OCc1cn(-c2ccc(C#N)c(C(F)(F)F)c2)nn1	> 65%	
N#Cc1ccc(-n2cc(-c3cccc(Cl)c3F)nn2)cc1C(F)(F)F	inactive	
N#Cc1ccc(NC(=O)Cn2cc(CSc3ccc(F)cc3)nn2)cc1C(F)(F)F	inactive	
N#Cc1ccc(-n2cc(COc3cccc(C(F)(F)F)c3)nn2)cc1C(F)(F)F	inactive	
N#Cc1ccc(-n2cc(COc3ccc(F)c(C(F)(F)F)c3)nn2)cc1C(F)(F)F	inactive	
C[C@](O)(CS(=O)(=O)c1ccc(F)cc1)C(=O)Nc1ccc(C#N)c(C(F)(F)F)c1 [(R)-BICALUTAMIDE]		IC50 [2]: 31.3 µM
N#Cc1ccc(-n2nnc(COc3ccc([N+](=O)[O-])cc3C(F)(F)F)c2I)cc1C(F)(F)F	inactive	
N#Cc1ccc(-n2cc(COc3ccc(F)cc3)nn2)cc1C(F)(F)F	> 65%	GI50 [6]: 19.2 µM
N#Cc1ccc(OCc2cn(CC(=O)Nc3ccc(C#N)c(C(F)(F)F)c3)nn2)cc1	70%	GI50 [6]: 6.42 µM
CC(O)c1c(COc2ccc(C#N)cc2)nnn1-c1ccc(C#N)c(C(F)(F)F)c1 (stereo not given)	> 65%	
N#Cc1ccc(OCc2cn(-c3ccc(C#N)c(C(F)(F)F)c3)nn2)cc1	> 65%	
N#Cc1ccc(-n2cc(COc3ccccc3[N+](=O)[O-])nn2)cc1C(F)(F)F	> 65%	
O=[N+]([O-])c1ccc(OCc2cn(-c3cccc(C(F)(F)F)c3)nn2)c(C(F)(F)F)c1	inactive	
N#Cc1ccc(-n2cc(COc3ccc([N+](=O)[O-])cc3C(F)(F)F)nn2)cc1C(F)(F)F	inactive	
N#Cc1ccc(-n2cc(CSc3ccc(F)cc3)nn2)cc1C(F)(F)F	> 65%	GI50 [6]: 16.8 µM
N#Cc1ccc(-n2cc(COc3ccccc3)nn2)cc1C(F)(F)F	> 65%	
N#Cc1ccc(-n2cc(COc3cccc(C(F)(F)F)c3F)nn2)cc1C(F)(F)F	inactive	
N#Cc1ccc(-n2cc(COc3ccc(C(F)(F)F)cc3)nn2)cc1C(F)(F)F	inactive	
N#Cc1ccc(-n2cc(-c3cccc(C(F)(F)F)c3F)nn2)cc1C(F)(F)F	inactive	
N#Cc1ccc(OCc2cn(CC(=O)Nc3ccc(Cl)c(C(F)(F)F)c3)nn2)cc1	inactive	GI50 [6]: 5.09 µM; IC50 [2]: 8.14 µM; GI50 [7]: 8.25 µM; Ratio IC50 (Homo sapiens [8]): 4.4; Ratio IC50 (Homo sapiens [9]): 3.8; GI50 [10]: 15.7 µM; LC50 [11]: 23.1 µM; %max [3]: 60%; Activity (Mus musculus [4]): Non-Toxic; Activity (Mus musculus [5]): 0%
N#Cc1ccc(-n2cc(-c3cccc(F)c3F)nn2)cc1C(F)(F)F	38%	
